Data taken from PubChem BioAssay.
Calls of active or inactive are those of the source.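 The calls were made as follows, unless noted: active = inhibition above 20% together with a positive visual image hit; inconclusive = visual image hit but inhibition not above 20%; inactive = no visual image hit.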

Assays:
[1] = inhibitors of TNFa-induced NFkB p65 translocation, primary screen, imaging, HUVEC, MLSMR starter and 10KST1 sets (AID 438); conditions: HUVEC TNFa-induced p65 nuclear translocation; cell count: measured here: nuclei count (cytotoxicity indicator), at 2.08 µM; inhibition: at 2 µM, stronger effect = higher value, 0% TNFa-plus-vehicle, 100% no-TNFa wells;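 also: compound added about 3h40 before a 20 min TNFalpha stimulation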;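 as to inhibition: signal is the nuclear over cytoplasmic p65 intensity ratio per well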
[2] = endothelial E-selectin expression blockers – imaging, HUVEC, immunofluorescence, MLSMR starter and 10KST1 sets, primary screen (AID 487;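 active = visually confirmed hit in the image check and inhibition above 20%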;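 as to inhibition: signal is fraction of cell area covered by stained E-selectin grains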;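 as to nuclei count: 100% = median nuclei count of all wells on the same plate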); conditions: HUVEC TNFalpha-induced E-selectin immunofluorescence imaging, at 2 µM; inhibition: stronger effect = higher value; nuclei count: measured here: cell number, toxicity
[3] = Primary imaging screen for DUSP6 inhibitors that restore phospho-Erk in transfected HeLa cells, chemical complementation (AID 609;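 active = compounds giving at least 50% inhibition in the cell-based MKP-3 phosphatase rescue imaging test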;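 as to inhibition: phospho-Erk level distribution per well compared with pooled transfected vehicle control wells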); conditions: HeLa MKP-3 transfected, phospho-Erk imaging KS statistic, at 10 µM, cells stimulated with TPA for 15 min
[4] = biological target: Dual specificity protein phosphatase 6 (Homo sapiens) (UniProt Q16828); experiment: as above; conditions: HeLa MKP-3 transfected, phospho-Erk imaging KS statistic; at 10 µM; stronger effect = higher value; cells stimulated with TPA for 15 min
[5] = biological target: Voltage-gated potassium channel subunit beta-2 (Rattus norvegicus) (UniProt P62483); experiment: inhibitors of rat Kvbeta2 reductase activity – biochemical, NADPH fluorescence, primary screen (AID 622;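 active = fluorescence slope higher than the sample average by over 3 SD, cut at about -0.22 in these data, passing the limit was not always enough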;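 also: slope of raw intensity against log time taken from 70 to 1610 s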); conditions: recombinant KvBeta, 4-cyanobenzaldehyde reduction, at 10 µM, stronger effect = higher value
[6] = biological target: Voltage-gated potassium channel subunit beta-2 (Rattus norvegicus) (UniProt P62483); experiment: enhancers of rat Kvbeta2 NADPH turnover – biochemical, NADPH fluorescence, primary screen (AID 623;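 active = NADPH fluorescence slope more negative than the mean of all samples by about 3 SD, 99.7% confidence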;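 also: fluorescence intensity change per second fitted from 20 to 320 s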); conditions: Recombinant KvBeta, NADPH fluorescence decrease slope, 10 min; at 10 µM; stronger effect = lower value
[7] = biological target: Muscarinic acetylcholine receptor M4 (Homo sapiens) (UniProt P08173); experiment: M4-linked GIRK flux change, two-sided – cell-based, HEK293 M4/GIRK, thallium flux, BTC-AM, M4 allosteric agonist project, primary screen (AID 625;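 active = fluorescence slope after compound addition differing from the mean of all tested samples at 99.7% confidence, mostly higher but some lower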;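 also: thallium influx through GIRK channels coupled to M4 in HEK293 cells with BTC-AM dye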); conditions: at 10 µM, actives lie on both sides
Method in brief: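 Material: HEK293 cells with M4 receptor and GIRK channels; Times: cells overnight at 37 °C, BTC-AM loading 1 h, reads 2 min total; Technique: kinetic BTC-AM fluorescence sampled at 1 Hz, 10 s pre-addition baseline; Read-out basis: slope over 15–24 s of trace normalized to starting intensity; Controls: carbachol positive, DMSO negative.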

[8] = inhibitors of larval lipid processing in zebrafish, primary screen, whole organism, PED6 fluorescence, gall bladder and intestine (AID 686;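 active = a full or partial loss of lipid-probe fluorescence in the fish gall bladder, intestine or both, judged by eye; inactive = no fluorescence loss, or compound toxic to the fish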;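 also: larvae 5 to 7 days old with five fish per well; signal comes from phospholipase A2 cleavage of quenched PED6 carried via bile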); conditions: Zebrafish larvae PED6 lipid processing, fluorescence scoring; screened at 20 µM (by protocol)
Method in brief: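 Incubation: overnight exposure of larvae to compound plus PED6 / Test system: live zebrafish larvae aged 5-7 days, whole organism / Amount: 5 larvae per well / Read-out basis: visual per-well fluorescence inhibition score / Signal: visual fluorescence microscopy scoring of gall bladder, gut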

[9] = loss of swimming-algae plug formation – whole organism, Chlamydomonas reinhardtii, WT vs cilia-less mutant, absorbance, 96-well, primary screen (AID 463189;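 active = inhibition at or above 50% relative to wild type and mutant plate controls; inactive = inhibition below 50%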;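 also: 0% = wild type cc124 cells in DMSO and 100% = ciliumless bld1 mutant cells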); conditions: Chlamydomonas reinhardtii gravitaxis, OD600 absorbance, 2 days; at 10 µM; stronger effect = higher value
[10] = measured here: cell density z-score
[11] = measured here: nuclear c-Myc green intensity z-score
[12] = measured here: nuclear pErk red intensity z-score, stronger effect = higher value

Sequence of Muscarinic acetylcholine receptor M4 (Homo sapiens) (P08173 whole entry, looked up): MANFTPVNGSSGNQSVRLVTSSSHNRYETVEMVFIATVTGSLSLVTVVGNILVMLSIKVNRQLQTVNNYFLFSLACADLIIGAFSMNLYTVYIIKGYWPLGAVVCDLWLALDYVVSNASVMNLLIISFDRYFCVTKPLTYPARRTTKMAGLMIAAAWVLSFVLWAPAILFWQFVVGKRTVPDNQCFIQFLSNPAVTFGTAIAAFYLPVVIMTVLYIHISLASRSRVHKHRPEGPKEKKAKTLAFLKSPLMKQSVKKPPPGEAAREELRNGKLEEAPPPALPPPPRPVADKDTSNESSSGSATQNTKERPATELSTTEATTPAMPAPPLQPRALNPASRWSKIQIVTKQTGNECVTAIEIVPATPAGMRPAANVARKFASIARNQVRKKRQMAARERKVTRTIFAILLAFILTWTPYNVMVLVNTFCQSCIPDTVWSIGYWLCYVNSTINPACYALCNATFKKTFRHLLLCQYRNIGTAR
Sequence of Dual specificity protein phosphatase 6 (Homo sapiens) (Q16828 whole entry, looked up): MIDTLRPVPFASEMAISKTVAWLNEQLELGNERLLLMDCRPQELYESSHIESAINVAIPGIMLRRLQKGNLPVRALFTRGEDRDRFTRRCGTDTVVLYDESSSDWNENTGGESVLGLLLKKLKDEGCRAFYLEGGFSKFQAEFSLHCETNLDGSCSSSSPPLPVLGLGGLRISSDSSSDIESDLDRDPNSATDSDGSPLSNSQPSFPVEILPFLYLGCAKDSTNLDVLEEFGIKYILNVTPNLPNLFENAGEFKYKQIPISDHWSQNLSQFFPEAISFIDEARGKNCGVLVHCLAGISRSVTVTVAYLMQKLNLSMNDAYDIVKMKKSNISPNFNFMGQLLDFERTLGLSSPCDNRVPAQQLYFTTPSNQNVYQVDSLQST
Sequence of Voltage-gated potassium channel subunit beta-2 (Rattus norvegicus) (P62483 whole entry, looked up): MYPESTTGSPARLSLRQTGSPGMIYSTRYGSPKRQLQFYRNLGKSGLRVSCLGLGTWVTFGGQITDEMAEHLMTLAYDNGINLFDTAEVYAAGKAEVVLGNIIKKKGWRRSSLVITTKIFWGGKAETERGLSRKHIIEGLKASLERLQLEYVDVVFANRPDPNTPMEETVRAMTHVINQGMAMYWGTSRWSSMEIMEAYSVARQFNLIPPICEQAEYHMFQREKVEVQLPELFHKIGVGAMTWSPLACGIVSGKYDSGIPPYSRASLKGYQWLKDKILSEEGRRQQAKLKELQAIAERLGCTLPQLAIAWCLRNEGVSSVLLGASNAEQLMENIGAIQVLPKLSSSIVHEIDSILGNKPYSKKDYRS

| Compound | cell count [1] | inhibition [1] | inhibition [2] | nuclei count [2] [%] | z-score [3, 10] | z-score [3, 11] | z-score [3, 12] | inhibition [4] | fluorescence slope [5] | NADPH fluorescence slope [6] | fluorescence slope [7] | outcome [8] | inhibition [9] |
| --- | --- | --- | --- | --- | --- | --- | --- | --- | --- | --- | --- | --- | --- |
| O=C(Nc1ncccc1Cl)c1cccc(F)c1 | 527 | 0.8% (inactive) | 19.5% (inactive) | 88.6 | -1.41 | 0.161 | -0.3 | 3.42% (inactive) | -0.419 (inactive) | 1.2e-05 (inactive) | 0.0047 (inactive) | inactive | 34.1% (inactive) |
| COc1cc(S(=O)(=O)N2CCN(C)CC2)c(OC)cc1Br | 616 | 13.9% (inactive) | -43.1% (inactive) | 114 | 0.0206 | -1.18 | -0.865 | 1.63% (inactive) | -0.424 (inactive) | -3.6e-05 (inactive) | 0.00502 (inactive) | inactive | 21% (inactive) |
| O=C1c2ccccc2C(=O)N1c1ncccn1 | 500 | -8.5% (inactive) | -89% (inactive) | 138 | -0.519 | -0.638 | 0.031 | 1.42% (inactive) | -0.454 (inactive) | -0.000107 (inactive) | 0.00418 (inactive) | inactive | 3.86% (inactive) |
| C=CCN(C)CCCNC(=O)/C=N/O | 585 | -6.9% (inactive) | 22.6% (inactive) | 87 | 1.68 | -0.8 | -0.822 | 31.4% (inactive) | -0.504 (inactive) | -8.8e-05 (inactive) | 0.00593 (inactive) | inactive | -9.97% (inactive) |
| c1ccc2c(c1)[nH]c1c(N3CCSCC3)ncnc12 | 567 | -4.6% (inactive) | -117% (inactive) | 193 | 0.216 | -0.97 | -0.889 | -4.59% (inactive) | -0.358 (inactive) | -3.7e-06 (inactive) | 0.00494 (inactive) | inactive | 14.6% (inactive) |
| COc1cc2nc(-c3ccccc3)nc(N3CCCC3)c2cc1OC | 397 | -11.2% (inactive) | -164% (inactive) | 154 | 0.13 | -0.48 | 0.0689 | 1.42% (inactive) | -0.433 (inactive) | -0.000105 (inactive) | 0.00381 (inactive) | inactive | 17.6% (inactive) |
| CNC(=O)CCn1nc(-c2ccccc2)c2ccccc2c1=O | 737 | -2.4% (inactive) | -67.9% (inactive) | 156 | 1.04 | -1.35 | -0.0887 | 11.4% (inactive) | -0.455 (inactive) | -2.4e-05 (inactive) | 0.00449 (inactive) | inactive | 10.7% (inactive) |
| COc1cc(=O)[nH]c(=O)n1CC(=O)c1ccccc1 | 719 | -7.7% (inactive) | -4.5% (inactive) | 160 | -0.792 | 1.02 | 1.07 | -2.09% (inactive) | -0.452 (inactive) | -3.7e-05 (inactive) | 0.00585 (inactive) | inactive | -0.879% (inactive) |
| COc1ccc(NC(=O)c2c(C)cc(=O)oc2C)c(OC)c1 | 631 | 3.2% (inactive) | 11.9% (inactive) | 111 | 0.599 | -0.258 | 0.577 | -7.67% (inactive) | -0.454 (inactive) | -3.9e-05 (inactive) | 0.00518 (inactive) | inactive | -7.06% (inactive) |
| O=c1c(-c2ccc(Cl)cc2)[n+]([O-])c2ccccc2n1O | 517 | -16.1% (inactive) | -12.5% (inactive) | 170 | 0.0473 | 0.796 | 0.573 | 15.9% (inactive) | -0.31 (inactive) | -3.9e-05 (inactive) | 0.0132 (active) | inactive | 33.5% (inactive) |
| COc1cccc(C(=O)c2sc(NC(C)C)nc2N)c1 | 637 | -11.5% (inactive) | 61.3% (inactive) | 158 | -0.552 | 2.2 | 0.884 | -3.95% (inactive) | -0.496 (inactive) | -7.1e-05 (inactive) | 0.00607 (inactive) | inactive | -1.39% (inactive) |
| COc1ccc(CCNc2oc(COc3ccccc3)nc2C#N)cc1 | 481 | -2.4% (inactive) | -411% (inactive) | 140 | 0.781 | 0.424 | 0.61 | -3.95% (inactive) | -0.409 (inactive) | -5.2e-05 (inactive) | 0.00409 (inactive) | inactive | -2.43% (inactive) |
| CCSc1nc2sc3c(c2c(=O)n1C1CCCCC1)CCN(C)C3 | 364 | -10% (inactive) | -37.3% (inactive) | 101 | -0.995 | 0.578 | 0.504 | -8.59% (inactive) | -0.419 (inactive) | -6.1e-05 (inactive) | 0.00313 (inactive) | inactive | -2.62% (inactive) |
| C/C(=N/n1cnnc1)c1cccnc1 | 541 | 1.3% (inactive) | -130% (inactive) | 140 | 0.514 | -0.833 | -1.29 | 3.42% (inactive) | -0.448 (inactive) | -0.000104 (inactive) | 0.00412 (inactive) | inactive | -7.67% (inactive) |
| CN1C(=O)C2(c3ccccc31)C1CCCC=C1C(C#N)=C(N)C2(C#N)C#N (stereo unspecified) | 391 | -7% (inactive) | -160% (inactive) | 143 | -0.865 | 0.905 | -0.897 | 29.4% (inactive) | -0.472 (inactive) | -1.9e-05 (inactive) | 0.00434 (inactive) | inactive | 4.14% (inactive) |
| CN(Cc1ccccc1)c1ncnc2ccc(Br)cc12 | 591 | -9.8% (inactive) | -5.2% (inactive) | 116 | -0.293 | -0.951 | 0.281 | 2.92% (inactive) | -0.517 (inactive) | -8e-05 (inactive) | 0.00669 (inactive) | inactive | 18.9% (inactive) |
| CC(=O)N1CCN(C2c3cccc4cccc(c34)C2NS(=O)(=O)c2ccccc2)CC1 (stereo unspecified) | 507 | -0.3% (inactive) | -19.2% (inactive) | 101 | 1.9 | -1.56 | -0.633 | 33.3% (inactive) | -0.462 (inactive) | -4.4e-05 (inactive) | 0.00522 (inactive) | inactive | 30.1% (inactive) |
| CC1(C)Cc2c(c(N3CCOCC3)nc3snc(Br)c23)CO1 | 489 | -4.5% (inactive) | -99.5% (inactive) | 130 | -1.77 | 2.53 | -2.36 | 5.42% (inactive) | -0.502 (inactive) | -1.8e-05 (inactive) | 0.00473 (inactive) | inactive | 2.33% (inactive) |
| O=C(NCC(F)(F)F)Nc1nnc(C(F)(F)F)s1 | 731 | 2.9% (inactive) | -80.8% (inactive) | 166 | -0.948 | -0.154 | 0.77 | 27.5% (inactive) | -0.429 (inactive) | -5.4e-05 (inactive) | 0.00508 (inactive) | inactive | -1.99% (inactive) |
| O=C(NCCC1=CCCCC1)c1ccc(=O)oc1 | 670 | -1.4% (inactive) | 33.5% (inactive) | 163 | -0.394 | -0.165 | 0.265 | -2.29% (inactive) | -0.448 (inactive) | -0.000197 (inactive) | 0.00522 (inactive) | inactive | 20.7% (inactive) |
| CCCNC1=C(C)C(=O)CC1 | 602 | -0.5% (inactive) | -37.1% (inactive) | 120 | -1.42 | 0.756 | 1.36 | -0.233% (inactive) | -0.481 (inactive) | -4.1e-05 (inactive) | 0.00471 (inactive) | inactive | 3.26% (inactive) |
| CCCCSc1nnc(-c2ccc(NC(C)=O)cc2)n1C | 622 | -5.3% (inactive) | 21.1% (inactive) | 166 | -0.239 | 0.0535 | 0.233 | -13.3% (inactive) | -0.461 (inactive) | -3e-05 (inactive) | 0.00598 (inactive) | inactive | -9.33% (inactive) |
